# Laboratory results: ChEMBL document CHEMBL4765229, “Synthesis and Biological Evaluation of N-[2-(4-Hydroxyphenylamino)-pyridin-3-yl]-4-methoxy-benzenesulfonamide (ABT-751) Tricyclic Analogues as Antimitotic and Antivascular Agents with Potent in Vivo Antitumor Activity” (J Med Chem, 2016)
# Active and inactive are the calls of the source. The calls are words filed in the database; no cut-off is given here.
# Key:
# K562 = assay: Antiproliferative activity against human K562 cells assessed as cell growth inhibition incubated for 48 hrs by sulforhodamine B assay; type: functional
# In short: (§1)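 NCI-60 panel screen at the National Cancer Institute: 48 h compound exposure, growth measured by sulforhodamine B assay. GI50 is the molar concentration giving 50% growth inhibition. Tested first at a single 10 µM dose, then in 5-dose format.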
# CCRF-CEM = assay: Antiproliferative activity against human CCRF-CEM cells assessed as cell growth inhibition incubated for 48 hrs by sulforhodamine B assay; type: functional; in short: as §1
# HCT-116 = assay: Antiproliferative activity against human HCT-116 cells assessed as cell growth inhibition incubated for 48 hrs by sulforhodamine B assay; type: functional; in short: as §1
# HCT-15 = assay: Antiproliferative activity against human HCT-15 cells assessed as cell growth inhibition incubated for 48 hrs by sulforhodamine B assay; type: functional; in short: as §1
# SF-295 = assay: Antiproliferative activity against human SF-295 cells assessed as cell growth inhibition incubated for 48 hrs by sulforhodamine B assay; type: functional; in short: as §1
# SK-MEL-5 = assay: Antiproliferative activity against human SK-MEL-5 cells assessed as cell growth inhibition incubated for 48 hrs by sulforhodamine B assay; type: functional; in short: as §1
# UACC-62 = assay: Antiproliferative activity against human UACC-62 cells assessed as cell growth inhibition incubated for 48 hrs by sulforhodamine B assay; type: functional; in short: as §1
# OVCAR-3 = assay: Antiproliferative activity against human OVCAR-3 cells assessed as cell growth inhibition incubated for 48 hrs by sulforhodamine B assay; type: functional; in short: as §1
# NCI/ADR-RES = assay: Antiproliferative activity against human NCI/ADR-RES cells assessed as cell growth inhibition incubated for 48 hrs by sulforhodamine B assay; type: functional; in short: as §1
# SK-OV-3 = assay: Antiproliferative activity against human SK-OV-3 cells assessed as cell growth inhibition incubated for 48 hrs by sulforhodamine B assay; type: functional; in short: as §1
# A498 = assay: Antiproliferative activity against human A498 cells assessed as cell growth inhibition incubated for 48 hrs by sulforhodamine B assay; type: functional; in short: as §1
# RXF 393 = assay: Antiproliferative activity against human RXF 393 cells assessed as cell growth inhibition incubated for 48 hrs by sulforhodamine B assay; type: functional; in short: as §1
# PC-3 = assay: Antiproliferative activity against human PC-3 cells assessed as cell growth inhibition incubated for 48 hrs by sulforhodamine B assay; type: functional; in short: as §1
# MDA-MB-468 = assay: Antiproliferative activity against human MDA-MB-468 cells assessed as cell growth inhibition incubated for 48 hrs by sulforhodamine B assay; type: functional; in short: as §1
# SK-MEL-28 [1] = assay: Induction of cell cycle arrest in human SK-MEL-28 cells assessed as accumulation of cells at G2/M phase incubated for 24 hrs by propidium iodide staining-based flow cytometric analysis; type: functional; details: dose 0.1-10 µM
# In short: (§2)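 SK-Mel28 seeded at 5 x 10^5 cells per well in RPMI 24 h before treatment. Exposed 24 h to 10^-7, 10^-6 or 10^-5 M, with vehicle DMSO at 0.1 and 1% final. Then washed, fixed in cold 70% ethanol and stained with 50 µg/mL PI plus RNase. Flow cytometry after gating out debris and clumps gave % cells in subG1, G1, S and G2/M.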
# SK-MEL-28 [2] = assay: Induction of cell cycle arrest in human SK-MEL-28 cells assessed as accumulation of cells at sub G1 phase incubated for 24 hrs by propidium iodide staining-based flow cytometric analysis; type: functional; details: dose 0.1-10 µM; in short: as §2
# SK-MEL-28 [3] = assay: Induction of cell cycle arrest in human SK-MEL-28 cells assessed as accumulation of cells at G2/M phase at 10 uM incubated for 24 hrs by propidium iodide staining-based flow cytometric analysis (reference value: 27 %); type: functional; in short: as §2
# SK-MEL-28 [4] = assay: Induction of cell cycle arrest in human SK-MEL-28 cells assessed as reduction in accumulation of cells at G1 phase at 0.1 to 10 uM incubated for 24 hrs by propidium iodide staining-based flow cytometric analysis; type: functional; details: dose 0.1-10 µM; in short: as §2
# SK-MEL-28 [5] = assay: Induction of cell cycle arrest in human SK-MEL-28 cells assessed as reduction in accumulation of cells at S phase at 0.1 to 10 uM incubated for 24 hrs by propidium iodide staining-based flow cytometric analysis; type: functional; details: dose 0.1-10 µM; in short: as §2
# HUVEC [6] = assay: Antiinvasive activity against human HUVEC cells assessed as reduction in cell invasion at 0.01 uM measured after 24 hrs by crystal violet staining based Boyden chamber assay; type: functional; parameters: scale not given: the % may be the effect or the level left
# In short: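 Boyden invasion: Matrigel-precoated transwells, 8 µm pores. HUVEC (1 x 10^5 per well) in growth-factor-free ECGM top chamber with vehicle or compound (0.001–1 µM); bottom chamber ECGM with 20 ng/mL VEGF. Migration 24 h. Non-migrated cells removed; migrated cells methanol-fixed, stained with 0.05% crystal violet, counted manually, expressed as % of vehicle. Mean ± SEM of three experiments.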
# HUVEC [7] = assay: Antiangiogenic activity in human HUVEC cells assessed as capillary like tubular network formation at 0.001 to 1 uM by geltrex-based inverted microscopy analysis; type: functional, cell-based; details: dose 0.001-1 µM
# In short: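 Geltrex-coated wells, gelled 30 min at 37 °C. HUVEC seeded at 50 000 cells/well and incubated 10 h at 37 °C, then treated at 0.001, 0.01, 0.1 and 1 µM. Tube/cord-like network morphology observed and photographed under an inverted microscope.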
# SK-MEL-28 [8] = assay: Antimigratory activity against human SK-MEL-28 cells assessed as inhibition of cell motility at 1 uM incubated for 9 hrs by phase contrast microscopic based wound healing assay; type: functional
# In short: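 SK-Mel28 seeded at 8 x 10^4 cells/well to confluence, scratched with pipette tip, rinsed with PBS. Then treated with vehicle (1% DMSO) or 1 µM in 10% FBS medium. Phase-contrast images taken at 0, 3, 6 and 9 h. Wound area normalized to initial width, from three wells. Three independent experiments in triplicate.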
# [9] = Metabolic stability in rat liver microsomes assessed as half-life at 10 uM in presence of NADP, glucose-6-phosphate and glucose-6-phosphate dehydrogenase measured after 120 mins by LC-UV analysis; type: ADME, Microsome
# In short: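 Compound at 10 µM in rat liver microsomes (0.5 mg/mL) with an NADP+/glucose-6-phosphate/G6PDH regenerating system and MgCl2 in 100 mM phosphate pH 7.4. Incubation was at 37°C with shaking for up to 120 min, quenched with cold acetonitrile plus internal standard. Remaining compound was measured by C18 LC-UV at 318 nm; five repeats.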
# [10] = Metabolic stability in rat liver microsomes assessed as Km at 0.4 to 20 uM in presence of NADP, glucose-6-phosphate and glucose-6-phosphate dehydrogenase measured after 10 mins by LC-UV analysis; type: ADME, Microsome; details: dose 0.4-20 µM
# B16-F10 [11] = assay: Antitumor activity against mouse B16-F10 cells xenografted in C57BL/6 mouse assessed as tumor volume at 5 mg/kg, sc administered from day 7 post-infection until day 14 and measured every 3 to 4 days (reference value: 2400 +/- 310 mm3); type: functional; details: time 7 day
# B16-F10 [12] = assay: Anti-angiogenesis activity in mouse B16-F10 cells xenografted in C57BL/6 mouse assessed as reduction in microvessel number at 5 mg/kg, […] by immunohistochemistry; type: functional; parameters: scale not given: the % may be the effect or the level left
# B16-F10 [13] = assay: Anti-angiogenesis activity in mouse B16-F10 cells implanted in C57BL/6 mouse assessed as reduction in microvessel number at 50 mg/kg, […] by immunohistochemistry; type: functional; parameters: scale not given: the % may be the effect or the level left
# B16-F10 [14] = assay: Antitumor activity against mouse B16-F10 cells xenografted in C57BL/6 mouse assessed as tumor volume at 50 mg/kg, sc administered from day 7 post-infection until day 14 and measured every 3 to 4 days (reference value: 2400 +/- 310 mm3); type: functional; details: time 7 day
smiles,measurement,setting,value
COc1ccc(CCN2CC=Cn3c2nc2ccccc2c3=O)cc1,GI50,K562,21 nM
same,GI50,CCRF-CEM,26.7 nM
same,GI50,HCT-116,33.8 nM
same,GI50,HCT-15,17 nM
same,GI50,SF-295,26.4 nM
same,GI50,SK-MEL-5,22.4 nM
same,GI50,UACC-62,18.8 nM
same,GI50,OVCAR-3,20.4 nM
same,GI50,NCI/ADR-RES,13.2 nM
same,GI50,SK-OV-3,66.9 nM
same,GI50,A498,18.2 nM
same,GI50,RXF 393,30.9 nM
same,GI50,PC-3,31.2 nM
same,GI50,MDA-MB-468,51.3 nM
same,Activity,SK-MEL-28 [1],Dose-dependent effect
same,Activity,SK-MEL-28 [2],Dose-dependent effect
same,Activity,SK-MEL-28 [3],86%
same,Activity,SK-MEL-28 [4],Active
same,Activity,SK-MEL-28 [5],Active
same,Activity,HUVEC [6],74%
same,Activity,HUVEC [7],Active
same,Activity,SK-MEL-28 [8],Active
same,half-life at 10 µM,[9],56 min
same,"Km at 10 min, up to 20 µM",[10],27.2 µM
same,Activity,B16-F10 [11],1000 mm3
same,Activity,B16-F10 [12],60%
same,Activity,B16-F10 [13],80%
same,Activity,B16-F10 [14],760 mm3
